Legend:
[1] = biological target: High affinity nerve growth factor receptor (Homo sapiens, UniProt P04629); assay: Inhibition of wild type TEL fused TRKA (unknown origin) transfected in mouse BAF3 cells assessed as growth inhibition after 72 hrs by CCK8 assay; format: cell-based
[2] = biological target: VEGFR2 (vascular endothelial growth factor receptor 2), wild type, TEL fusion (Homo sapiens, UniProt P35968); assay: Inhibition of wild type TEL fused VEGFR2 (unknown origin) transfected in mouse BAF3 cells assessed as growth inhibition after 72 hrs by CCK8 assay; format: cell-based; conditions: mouse BaF3 cells transfected with wild type TEL-fused VEGFR2
[3] = Antiproliferative activity in mouse BAF3 cells assessed as growth inhibition after 72 hrs by CCK8 assay; format: cell-based
In short: (§1)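 TEL- or LMNA-fusion isogenic BaF3 lines grown in RPMI 1640 with 10% FBS and 1% penicillin/streptomycin at 37 °C, 5% CO₂; suspension cells collected by spinning at 800 rpm for 4 min before use; growth inhibition scored as GI₅₀.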

[4] = test system: BaF3; assay: Antitumor activity against mouse BAF3 cells harboring TEL fused TRKA allografted in nude mouse assessed as tumor growth inhibition at 80 mg/kg, po administered once daily for 10 days relative to control; format: functional; conditions: 240 h, time 10 day, read-out: TGI
In short: (§2)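 Nu/nu mice given 1 million BaF3 cells (TEL-TRKA, TEL-TRKB, TEL-TRKC, LMNA-TRKA-F589L or LMNA-TRKA-G667S) in DMEM, 1:1 with matrigel, injected subcutaneously into the right flank; oral gavage began at 200–400 mm³, 5 mice per group, compound in 0.5% methylcellulose/0.4% Tween 80 in ddH₂O, 10 days; tumor volume [(W²×L)/2] and body weight recorded daily; TGI versus vehicle.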

[5] = test system: High affinity nerve growth factor receptor (Homo sapiens), P04629 [G667C]; assay: Inhibition of LMNA fused TRKA G667C mutant (unknown origin) transfected in mouse BAF3 cells assessed as growth inhibition after 72 hrs by CCK8 assay; format: cell-based; in short: as §1
[6] = Antitumor activity against human […] cells xenografted in nude mouse assessed as tumor growth inhibition at 80 mg/kg, po administered once daily for 10 days relative to control; format: functional; conditions: KM12-Luc, 240 h, time 10 day, read-out: TGI
In short: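 Nu/nu mice given 5 million KM-12-LUC cells in DMEM, 1:1 with matrigel, injected subcutaneously into the right flank; oral gavage started at tumor size 150–200 mm³, 5 mice per group, compound in 0.5% methylcellulose/0.4% Tween 80 in ddH₂O; body weight and tumor volume [(W²×L)/2] measured daily; TGI versus vehicle.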

[7] = test system: BaF3; assay: Inhibition of LMNA fused TRKA V573M mutant (unknown origin) transfected in mouse BAF3 cells assessed as growth inhibition after 72 hrs by CCK8 assay; format: cell-based; conditions: Homo sapiens
[8] = Antiproliferative activity against human KM-12-LUC cells harboring […] fused TRKA assessed as growth inhibition after 72 hrs by CCK8 assay; format: functional; conditions: KM12-Luc
In short: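 KM-12-LUC cells seeded at 3 × 10⁴ cells/mL, incubated overnight at 37 °C, 5% CO₂, then medium replaced with fresh medium containing a range of compound concentrations for 72 h; viability read by CCK-8 absorbance at 450 nm, normalized to DMSO control, GI₅₀ from curve fitting.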

[9] = test system: BaF3; assay: Inhibition of LMNA fused TRKA F589L mutant (unknown origin) transfected in mouse BAF3 cells assessed as growth inhibition after 72 hrs by CCK8 assay; format: cell-based; conditions: Homo sapiens; in short: as §1
[10] = test system: BaF3; assay: Inhibition of LMNA fused TRKA G667S mutant (unknown origin) transfected in mouse BAF3 cells assessed as growth inhibition after 72 hrs by CCK8 assay; format: cell-based; conditions: Homo sapiens
[11] = test system: BaF3; assay: Antitumor activity against mouse BAF3 cells harboring TEL fused TRKC allografted in nude mouse assessed as tumor growth inhibition at 80 mg/kg, po administered once daily for 10 days relative to control; format: functional; conditions: 240 h, time 10 day, read-out: TGI; in short: as §2

High affinity nerve growth factor receptor, sequence (P04629 33-796 limits assumed): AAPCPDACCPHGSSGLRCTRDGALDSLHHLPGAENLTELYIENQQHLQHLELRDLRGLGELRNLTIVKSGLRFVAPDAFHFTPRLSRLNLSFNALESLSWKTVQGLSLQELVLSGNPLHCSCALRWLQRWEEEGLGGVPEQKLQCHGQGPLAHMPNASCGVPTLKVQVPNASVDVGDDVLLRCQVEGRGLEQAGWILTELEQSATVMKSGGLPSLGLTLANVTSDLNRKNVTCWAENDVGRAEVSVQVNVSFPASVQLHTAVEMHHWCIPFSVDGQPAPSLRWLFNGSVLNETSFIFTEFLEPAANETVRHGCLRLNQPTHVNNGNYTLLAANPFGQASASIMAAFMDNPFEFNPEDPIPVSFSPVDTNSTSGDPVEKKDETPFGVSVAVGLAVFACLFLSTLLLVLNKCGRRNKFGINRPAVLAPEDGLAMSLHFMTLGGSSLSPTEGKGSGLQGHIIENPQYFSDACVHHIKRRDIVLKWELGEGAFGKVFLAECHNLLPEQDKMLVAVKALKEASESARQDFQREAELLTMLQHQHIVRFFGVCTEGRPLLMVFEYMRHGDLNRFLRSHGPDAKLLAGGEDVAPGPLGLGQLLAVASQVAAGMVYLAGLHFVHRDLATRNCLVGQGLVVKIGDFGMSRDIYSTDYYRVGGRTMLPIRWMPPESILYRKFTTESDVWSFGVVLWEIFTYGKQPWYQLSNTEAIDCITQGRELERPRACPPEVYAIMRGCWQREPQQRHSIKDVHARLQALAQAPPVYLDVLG
VEGFR2 (vascular endothelial growth factor receptor 2), wild type, TEL fusion, sequence (P35968 whole entry, the tested form may be a part): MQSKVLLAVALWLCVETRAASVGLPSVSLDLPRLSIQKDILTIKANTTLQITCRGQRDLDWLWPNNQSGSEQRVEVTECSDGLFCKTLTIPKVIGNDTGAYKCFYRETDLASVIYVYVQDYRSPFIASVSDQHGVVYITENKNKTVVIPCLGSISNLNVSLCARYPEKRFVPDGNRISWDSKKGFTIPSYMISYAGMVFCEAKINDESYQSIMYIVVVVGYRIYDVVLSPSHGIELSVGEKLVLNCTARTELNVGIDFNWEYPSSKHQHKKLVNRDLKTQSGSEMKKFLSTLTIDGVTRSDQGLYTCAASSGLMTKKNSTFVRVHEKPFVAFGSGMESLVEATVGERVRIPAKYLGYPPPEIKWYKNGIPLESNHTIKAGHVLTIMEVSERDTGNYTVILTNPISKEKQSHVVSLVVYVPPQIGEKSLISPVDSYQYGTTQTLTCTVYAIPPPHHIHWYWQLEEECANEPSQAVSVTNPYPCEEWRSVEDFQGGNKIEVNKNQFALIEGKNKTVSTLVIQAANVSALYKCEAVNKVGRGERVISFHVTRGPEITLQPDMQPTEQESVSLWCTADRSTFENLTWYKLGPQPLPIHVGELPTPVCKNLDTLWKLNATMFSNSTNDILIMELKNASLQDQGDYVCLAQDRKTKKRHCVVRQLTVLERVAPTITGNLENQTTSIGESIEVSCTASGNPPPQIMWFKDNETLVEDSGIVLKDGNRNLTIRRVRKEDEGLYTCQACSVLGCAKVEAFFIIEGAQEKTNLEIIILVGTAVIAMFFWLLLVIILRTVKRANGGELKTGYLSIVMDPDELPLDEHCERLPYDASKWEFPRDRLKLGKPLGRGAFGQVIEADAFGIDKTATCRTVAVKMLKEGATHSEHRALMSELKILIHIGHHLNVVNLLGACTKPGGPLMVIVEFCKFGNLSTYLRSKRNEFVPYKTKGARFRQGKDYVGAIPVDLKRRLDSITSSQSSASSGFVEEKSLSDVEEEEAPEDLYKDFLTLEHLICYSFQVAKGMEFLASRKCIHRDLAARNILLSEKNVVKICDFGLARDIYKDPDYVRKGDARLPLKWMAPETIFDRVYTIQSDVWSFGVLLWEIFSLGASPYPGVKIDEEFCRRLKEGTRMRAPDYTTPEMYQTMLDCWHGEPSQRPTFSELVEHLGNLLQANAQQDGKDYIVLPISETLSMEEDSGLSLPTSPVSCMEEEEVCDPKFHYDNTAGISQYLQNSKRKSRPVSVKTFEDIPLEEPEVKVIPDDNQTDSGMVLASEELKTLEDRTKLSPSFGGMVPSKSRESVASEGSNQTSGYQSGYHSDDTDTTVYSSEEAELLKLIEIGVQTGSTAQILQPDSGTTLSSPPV
High affinity nerve growth factor receptor (Homo sapiens), P04629 [G667C], sequence (P04629 whole entry G667C, looked up, the tested form may be a part): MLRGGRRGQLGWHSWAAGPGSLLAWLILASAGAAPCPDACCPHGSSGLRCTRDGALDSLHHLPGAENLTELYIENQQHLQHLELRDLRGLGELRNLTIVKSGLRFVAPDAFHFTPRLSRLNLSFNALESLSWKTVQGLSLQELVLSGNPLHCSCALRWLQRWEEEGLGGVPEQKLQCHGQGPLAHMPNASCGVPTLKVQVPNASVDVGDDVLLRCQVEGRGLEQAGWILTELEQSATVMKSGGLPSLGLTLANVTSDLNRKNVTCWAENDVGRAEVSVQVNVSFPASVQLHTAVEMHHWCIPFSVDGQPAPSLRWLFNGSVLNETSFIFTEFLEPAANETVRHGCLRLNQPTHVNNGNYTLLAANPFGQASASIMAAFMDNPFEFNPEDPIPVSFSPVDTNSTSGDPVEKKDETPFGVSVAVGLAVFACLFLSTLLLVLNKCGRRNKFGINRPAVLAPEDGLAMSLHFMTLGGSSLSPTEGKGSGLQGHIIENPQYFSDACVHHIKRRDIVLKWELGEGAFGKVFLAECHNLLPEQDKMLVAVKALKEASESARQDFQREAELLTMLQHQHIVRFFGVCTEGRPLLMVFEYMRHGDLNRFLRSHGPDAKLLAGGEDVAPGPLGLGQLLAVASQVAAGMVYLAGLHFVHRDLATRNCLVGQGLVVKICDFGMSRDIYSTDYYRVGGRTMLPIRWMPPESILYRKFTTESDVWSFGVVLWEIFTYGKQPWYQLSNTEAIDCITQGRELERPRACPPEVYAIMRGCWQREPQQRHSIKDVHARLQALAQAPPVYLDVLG

| GI50 [1] [µM] | SMILES | GI50 at 72 h [2] [µM] | GI50 at 72 h [3] [µM] | also measured |
| --- | --- | --- | --- | --- |
| 0.729 | Cc1n[nH]c2cc(SCCC(=O)Nc3ccc(CN4CCN(C)CC4)c(C(F)(F)F)c3)ccc12 | 0.009 |  |  |
| 0.068 | Cc1nc(NC(=O)C(N)Cc2ccccc2)sc1-c1ccc2c(/C=C/c3ccccn3)n[nH]c2c1 (stereo not given) | 0.097 | 0.708 |  |
| > 10 | Cc1nc(NC(=O)CN2CCN(C)CC2)sc1-c1ccc2c(-c3cccc(F)c3)n[nH]c2c1 | 1.71 | 1.74 |  |
| 0.089 | Cc1nc(NC(=O)C2CCN(C)CC2)sc1-c1ccc2c(/C=C/c3ccccn3)n[nH]c2c1 | 2.04 | 2.51 |  |
| 0.062 | CN1CCN(Cc2ccc(NC(=O)Nc3cccc(Sc4ccc5c(/C=C/c6ccccn6)n[nH]c5c4)c3)cc2C(F)(F)F)CC1 | 0.015 | 3.09 |  |
| 0.04 | COc1ccc(CC(=O)Nc2nc(C)c(-c3ccc4c(/C=C/c5ccccn5)n[nH]c4c3)s2)cc1OC | 0.019 | 4.87 |  |
| 0.018 | CN1CCN(Cc2ccc(NC(=O)CCSc3ccc4c(/C=C/c5ccncc5)n[nH]c4c3)cc2C(F)(F)F)CC1 | 0.002 | 0.543 |  |
| 0.516 | Cc1ccc(-c2n[nH]c3cc(SCCC(=O)Nc4ccc(CN5CCN(C)CC5)c(C(F)(F)F)c4)ccc23)cn1 | 0.001 |  |  |
| 0.032 | Cc1nc(NC(=O)CC2CCN(C)CC2)sc1-c1ccc2c(/C=C/c3ccccn3)n[nH]c2c1 | 0.57 | 1.56 |  |
| 0.013 | CSCCC(N)C(=O)Nc1nc(C)c(-c2ccc3c(/C=C/c4ccccn4)n[nH]c3c2)s1 (stereo not given) | 0.101 | 0.594 |  |
| 0.035 | COCCOCC(=O)Nc1nc(C)c(-c2ccc3c(/C=C/c4ccccn4)n[nH]c3c2)s1 | 1.78 | 1.07 |  |
| 0.018 | Cc1nc(NC(=O)CN2CCN(CCO)CC2)sc1-c1ccc2c(/C=C/c3ccccn3)n[nH]c2c1 | 0.081 | 1.02 |  |
| 4.31 | CC(=O)Nc1nc(C)c(-c2ccc3c(/C=C/c4ccccn4)n[nH]c3c2)s1 | 0.301 | 5.24 |  |
| 0.37 | CN1CCN(Cc2ccc(C(=O)NCCSc3ccc4c(/C=C/c5ccccn5)n[nH]c4c3)cc2C(F)(F)F)CC1 | 0.041 | 4.4 |  |
| 0.646 | CN1CCN(Cc2ccc(NC(=O)NCCSc3ccc4c(/C=C/c5ccccn5)n[nH]c4c3)cc2C(F)(F)F)CC1 | 0.042 |  |  |
| 0.3 | Cc1nc(NC(=O)CC2CCCNC2)sc1-c1ccc2c(/C=C/c3ccccn3)n[nH]c2c1 (stereo not given) | 1.93 | 8.35 |  |
| 0.088 | CN1CCN(Cc2ccc(NC(=O)CCSc3ccc4c(/C=C/c5cnccn5)n[nH]c4c3)cc2C(F)(F)F)CC1 | 0.002 | 1.64 |  |
| 0.063 | CN1CCN(Cc2ccc(NC(=O)CCSc3ccc4c(/C=C/c5ccccn5)n[nH]c4c3)cc2C(F)(F)F)CC1 | 0.002 |  |  |
| 0.002 | Cc1nc(NC(=O)Cc2cccc(Cl)c2)sc1-c1ccc2c(/C=C/c3ccccn3)n[nH]c2c1 | 0.01 | 4.1 |  |

The next lines start with the molecule.

| SMILES | GI50 [1] [µM] | GI50 at 72 h [2] [µM] | GI50 at 72 h [3] [µM] | also measured |
| --- | --- | --- | --- | --- |
| Cc1nc(NC(=O)c2cccc(C(F)(F)F)c2)sc1-c1ccc2c(/C=C/c3ccccn3)n[nH]c2c1 | 0.003 | 0.005 | > 10 |  |
| Cc1nc(NC(=O)Cc2cccc3ccccc23)sc1-c1ccc2c(/C=C/c3ccccn3)n[nH]c2c1 | 0.033 | 0.015 | 3.69 |  |
| CN1CCN(Cc2ccc(C(=O)Nc3cccc(Sc4ccc5c(/C=C/c6ccccn6)n[nH]c5c4)c3)cc2C(F)(F)F)CC1 | 0.92 | 0.013 | 1.26 |  |
| CN1CCN(Cc2ccc(NC(=O)CCSc3ccc4c(-c5cccnc5)n[nH]c4c3)cc2C(F)(F)F)CC1 | 0.736 | 0.009 |  |  |
| Cc1nc(NC(=O)C2CCNCC2)sc1-c1ccc2c(/C=C/c3ccccn3)n[nH]c2c1 | 0.145 | 3.05 | 8.71 |  |
| Cc1nc(NC(=O)CN2CCN(C)CC2)sc1-c1ccc2c(-c3ccn(C)n3)n[nH]c2c1 | 0.073 | 0.351 | 1.53 |  |
| Cc1nc(NC(=O)c2ccc(CN3CCN(C)CC3)cc2)sc1-c1ccc2c(/C=C/c3ccccn3)n[nH]c2c1 | 0.008 | 0.012 | 1.46 |  |
| Cc1nc(NC(=O)CN2CCN(C)CC2)sc1-c1ccc2c(-c3cccnc3)n[nH]c2c1 | 0.251 | 2.63 | 5.13 |  |
| CN1CCN(Cc2ccc(C(=O)NCCCSc3ccc4c(/C=C/c5ccccn5)n[nH]c4c3)cc2C(F)(F)F)CC1 | 0.37 | 0.001 |  |  |
| Cc1nc(NC(=O)C(C)C)sc1-c1ccc2c(/C=C/c3ccccn3)n[nH]c2c1 | 0.251 | 0.181 | 1.58 |  |
| Cc1nc(NC(=O)CN2CCN(C)CC2)sc1-c1ccc2c(-c3cncc(F)c3)n[nH]c2c1 | 0.054 | 1.8 | 1.69 |  |
| Cc1nc(NC(=O)CC2CCNCC2)sc1-c1ccc2c(/C=C/c3ccccn3)n[nH]c2c1 | 0.116 | 0.982 | > 10 |  |
| O=C(Nc1cnn2ccc(N3CCC[C@@H]3c3cc(F)ccc3F)nc12)N1CC[C@H](O)C1 [LAROTRECTINIB] |  |  | > 10 | inhibition in vivo at 80 mg/kg/day [4]: 38.5%; GI50 [5]: 0.602 µM; inhibition in vivo at 80 mg/kg/day [6]: 78.9%; GI50 [7]: 0.258 µM; GI50 [8]: 0.011 µM; GI50 [9]: 0.102 µM; GI50 [10]: 0.148 µM; inhibition in vivo at 80 mg/kg/day [11]: 33.8% |
| Cc1nc(NC(=O)Cc2cccc(C(F)(F)F)c2)sc1-c1ccc2c(/C=C/c3ccccn3)n[nH]c2c1 | 0.002 | 0.013 | 2.31 |  |
| Cc1nc(NC(=O)CN2CCN(C)CC2)sc1-c1ccc2c(-c3cnc(N)nc3)n[nH]c2c1 | 0.752 | 5.63 | > 10 |  |
| Cc1nc(NC(=O)Nc2cccc(C(F)(F)F)c2)sc1-c1ccc2c(/C=C/c3ccccn3)n[nH]c2c1 | 0.003 | 0.004 | 0.105 |  |
| CN1CCN(Cc2ccc(NC(=O)CC(=O)Nc3ccc4c(/C=C/c5ccccn5)n[nH]c4c3)cc2C(F)(F)F)CC1 | 0.248 | 0.004 | 2.5 |  |
| CN1CCN(Cc2ccc(NC(=O)CCSc3ccc4c(-c5ccncc5)n[nH]c4c3)cc2C(F)(F)F)CC1 | 0.448 | 0.001 |  |  |

— ChEMBL document CHEMBL4765452, “Discovery of (E)-N-(4-methyl-5-(3-(2-(pyridin-2-yl)vinyl)-1H-indazol-6-yl)thiazol-2-yl)-2-(4-methylpiperazin-1-yl)acetamide (IHMT-TRK-284) as a novel orally available type II TRK kinase inhibitor capable of overcoming multiple resistant mutants” (Eur J Med Chem, 2020)
